Assay results from paper PMC8906099 (Current Research in Parasitology & Vector-borne Diseases, 2021).
In brackets after ≈: the same amount, converted by molar mass. Like-named read-outs stand apart in the source and are kept apart here.

Key:
[1] = system: amastigotes of T. cruzi Sylvio X10/4 strain; test: Trypanocidal activity against intracellular amastigotes in C2C12 cells; assay type: cell-based; conditions: Trypanosoma cruzi, C2C12, 72 h, read-out: IC50 ± SD, amastigotes
Method in brief: (§1)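 Trypomastigotes from C2C12 co-culture (DMEM, 10% FBS, 25 mM HEPES, pH 7.2) were seeded with C2C12 cells at a 1:15 infection rate. Test compound (0.19–100 μM, 2-fold, 0.1% DMSO) was added at the start. After 72 h at 37 °C, 5% CO2, cells were stained with DAPI 2 h and imaged confocally. Amastigote and host nuclei were told apart by size. IC50 came from sigmoid fits of the infection ratio normalised to controls. Mean ± SD, three experiments in triplicate.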

[2] = system: amastigotes of T. cruzi Sylvio X10/7 strain; test: as above; assay type: cell-based, Trypanosoma cruzi; conditions: Trypanosoma cruzi, C2C12, 72 h, read-out: IC50 ± SD, amastigotes, Sylvio X10/7 strain, 72 h incubation
Method in brief: as §1

[3] = system: intracellular amastigotes of T. cruzi CA-I/72 strain; test: Time-course study against intracellular amastigotes; assay type: cell-based; conditions: Trypanosoma cruzi, read-out: IC50 ± SD
Method in brief: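 CA-I/72 trypomastigotes were incubated with C2C12 cells for 48 h to form intracellular amastigotes. Test compound was then added (0.19–100 μM, 2-fold, 0.1% DMSO), with benznidazole and DMSO controls. Incubation ran 8, 12, 24 or 48 h at 37 °C, 5% CO2. Growth inhibition was read by DAPI high-content imaging. IC50 came from sigmoid fits of the normalised infection ratio. Time trend was tested by linear regression and ANOVA.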

[4] = system: trypomastigotes of T. cruzi (Sylvio X10/4 strain); test: Trypanocidal activity against trypomastigotes; assay type: cell-based; conditions: Trypanosoma cruzi, 72 h, read-out: IC50 ± SD, trypomastigotes
Method in brief: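 Sylvio X10/4 trypomastigotes were taken from amastigote culture supernatant and seeded at 1 × 10^6 per well. Test compound was added at 0.19–100 μM (0.1% DMSO), with benznidazole (0.019–10 μM) and DMSO controls. Incubation was 72 h at 37 °C, 5% CO2. Viability was read with resazurin (40 μM in PBS), fluorescence 530/630 nm. IC50 came from sigmoid dose–response fits.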

[5] = Cytotoxicity in non-infected cells; assay type: cell-based, murine; conditions: mouse, non-infected C2C12 cells
Method in brief: (§2)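 Non-infected C2C12 cells (5 × 10^4 per well) were plated for 24 h. Test compound (0.19–100 μM, 2-fold, 0.1% DMSO) was then added for 72 h at 37 °C. Controls were untreated, DMSO 0.4% and Triton 15%. After a PBS wash, MTT (2 mg/ml) was added for 4 h, and absorbance was read at 450 nm (reference 620 nm). CC50 came from sigmoid fits. SI = CC50/IC50 against CA-I/72 amastigotes at 72 h.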

non-infected C2C12 cells = test: Cytotoxicity in non-infected cells; assay type: cell-based, murine; conditions: non-infected C2C12 CC50 / IC50 amastigotes CA-I/72 strain, 72 h
Method in brief: as §2

[6] = system: amastigotes of T. cruzi Brazil strain; test: Trypanocidal activity against intracellular amastigotes in C2C12 cells; assay type: cell-based; conditions: Trypanosoma cruzi, C2C12, 72 h, read-out: IC50 ± SD, amastigotes
Method in brief: as §1

[7] = system: non-infected LLC-MK2 cells; test: Cytotoxicity in non-infected cells; assay type: cell-based, monkey; conditions: non-infected LLC-MK2 CC50 / IC50 amastigotes CA-I/72 strain, 72 h
Method in brief: (§3)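 LLC-MK2 monkey kidney cells, grown in RPMI with 10% FBS at 37 °C and 5% CO2, were plated and after 24 h exposed to test compound (0.19–100 μM, 2-fold dilutions, 0.1% DMSO) for 72 h at 37 °C. Controls were untreated cells, 0.4% DMSO and 15% Triton. After a PBS wash, MTT (2 mg/ml) was added for 4 h, and absorbance read at 450/620 nm. SI is CC50 divided by the 72 h CA-I/72 intracellular amastigote IC50.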

[8] = Cytotoxicity in non-infected cells; assay type: cell-based, monkey; conditions: monkey, non-infected LLC-MK2 cells
Method in brief: as §3

P. falciparum = conditions: ref Aher et al., 2011, cited from earlier work
[9] = system: amastigotes of T. cruzi CA-I/72 strain; test: Trypanocidal activity against intracellular amastigotes in C2C12 cells; assay type: cell-based; conditions: Trypanosoma cruzi, C2C12, 72 h, read-out: IC50 ± SD, amastigotes
Method in brief: as §1

[10] = Cytotoxicity in infected C2C12 cells after 72 h; assay type: cell-based, murine; conditions: mouse
Method in brief: (§4)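 C2C12 cells were infected with trypomastigotes (1:15) together with test compound (0.19–100 μM, 0.1% DMSO) for 72 h at 37 °C, 5% CO2. Host nuclei were counted by DAPI high-content imaging. Viability was the cell count relative to the DMSO-control mean. CC50 came from sigmoid fits. SI = CC50/IC50 against intracellular amastigotes of the same strain at 72 h.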

infected C2C12 cells = test: Cytotoxicity in infected C2C12 cells after 72 h; assay type: cell-based, murine; conditions: 72 h
Method in brief: as §4

female BALB/c mice = test: Acute oral toxicity test in mice; assay type: in vivo; conditions: for DA/TA (dead animals/total animals) / Mortality / Signs of toxicity: 14 days
Method in brief: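 Six-week-old female BALB/c mice (25–30 g), five per group. Single oral dose of 300 or 1,000 mg/kg test compound in Tween 80/ethanol/water (7:3:90), with a vehicle group. Clinical signs (ataxia, tremor, salivation, ptosis, seizures and others) watched continuously for 1 h, periodically over 24 h, then daily to day 14. Mortality recorded.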

[11] = Time-course cytotoxicity in infected C2C12 cells; assay type: cell-based, murine; conditions: mouse
Method in brief: (§5)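 This uses the CA-I/72 time-course infection format: a 48 h pre-infection of C2C12 cells, then test compound at 0.19–100 μM for 8, 12, 24 or 48 h, with DAPI imaging. Host viability was the total host cell count divided by the mean count of 0.1% DMSO controls. CC50 came from sigmoid fits. SI = CC50/IC50 against amastigotes at the matching time.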

[12] = system: C2C12 cells infected with intracellular amastigotes of T. cruzi (CA-I/72 strain); test: Time-course cytotoxicity in infected C2C12 cells; assay type: cell-based, murine; conditions: infected C2C12 vs amastigotes CA-I/72, time-course
Method in brief: as §5

[13] = system: several Streptococcus species; conditions: ref Vieira et al., 2018; cited from earlier work
Trichomonas vaginalis = conditions: ref Carapina da Silva et al., 2019, cited from earlier work
[14] = C2C12 cells infected with T. cruzi Brazil strain
[15] = C2C12 cells infected with T. cruzi CA-I/72 strain
[16] = C2C12 cells infected with T. cruzi Sylvio X10/4 strain
[17] = C2C12 cells infected with T. cruzi Sylvio X10/7 strain
[18] = infected C2C12, Sylvio X10/4 strain
[19] = infected C2C12, Sylvio X10/7 strain

Row | Structure (SMILES) | IC50 [1] [µM] | IC50 [2] [µM] | IC50 ([3]; 8 h) [µM] | IC50 ([3]; 12 h) [µM] | IC50 ([3]; 24 h) [µM] | IC50 ([3]; 48 h) [µM] | IC50 [4] [µM] | CC50 at 72 h [5] [µM] | SI (CC50/IC50) (non-infected C2C12 cells) | IC50 [6] [µM] | SI (CC50/IC50) [7] | CC50 at 72 h [8] [µM] | IC50 [9] [µM] | CC50 at 72 h [10, 14] [µM] | CC50 at 72 h [10, 15] [µM] | CC50 at 72 h [10, 16] [µM] | CC50 at 72 h [10, 17] [µM] | SI (CC50/IC50) (infected C2C12 cells; infected C2C12, Brazil strain) | SI (CC50/IC50) (infected C2C12 cells; infected C2C12, CA-I/72 strain) | SI (CC50/IC50) (infected C2C12 cells; [18]) | also measured
1 | COc1ccc(/C=C/C(=O)/C=C/c2ccc(OC)c(OC)c2)cc1OC [DBA 3, (1E,4E)-1,5-bis-(3,4-dimethoxyphenyl)penta-1,4-dien-3-one] | 9.63 ± 1.58 | 4.87 ± 0.05 | > 100 | 63.3 ± 3.87 | 62.1 ± 1.52 | 3.72 ± 0.56 | 11.5 ± 1.36 | 20.8 ± 0.67 | > 10 | 3.91 ± 0.25 | 7.62 | 11.5 ± 0.34 | 1.51 ± 0.42 | 1.73 ± 0.05 | 1.62 ± 0.22 | 1.25 ± 0.02 | 1.15 ± 0.29 | 0.43 | 1.07 | 0.13 | SI (CC50/IC50) (non-infected C2C12 cells; listed as 3): 13.78; IC50 (P. falciparum; chloroquine-resistant strain): 1.69 µM; IC50 (P. falciparum; chloroquine-sensitive strain): 1.97 µM; SI (CC50/IC50) (infected C2C12 cells; [19]): 0.23; Acute toxicity (general signs of toxicity or mortality) (female BALB/c mice; oral doses 300 and 1,000 mg/kg, 14-day period): no toxic effects; DA/TA (dead animals/total animals) (female BALB/c mice; single oral dose 300 mg/kg): 0/5; Mortality (female BALB/c mice; single oral dose 300 mg/kg): 0%; Signs of toxicity (female BALB/c mice; single oral dose 300 mg/kg): None; DA/TA (dead animals/total animals) (female BALB/c mice; single oral dose 1,000 mg/kg): 0/5; Mortality (female BALB/c mice; single oral dose 1,000 mg/kg): 0%; Signs of toxicity (female BALB/c mice; single oral dose 1,000 mg/kg): None; CC50 at 8 h [11]: 29.8 ± 1.32 µM; CC50 at 12 h [11]: 2.79 ± 0.3 µM; CC50 at 24 h [11]: 0.21 ± 0.13 µM; CC50 at 48 h [11]: 0.22 ± 0.17 µM; SI (CC50/IC50) ([12]; 12 h): 0.04; SI (CC50/IC50) ([12]; 24 h): 0.003; SI (CC50/IC50) ([12]; 48 h): 0.05
2 | O=C(/C=C/c1ccccc1)/C=C/c1ccccc1 [DBA 1, (1E,4E)-1,5-diphenylpenta-1,4-dien-3-one] | 34 ± 2.92 | 11.7 ± 0.81 | > 100 | 76.8 ± 1.39 | 37.5 ± 1.01 | 14.6 ± 1.1 | 41.2 ± 2.25 | 40.1 ± 1.25 | 8.59 | 21.1 ± 2.51 | 3.54 | 16.6 ± 0.61 | 4.67 ± 1.96 | 7.32 ± 0.41 | 5.74 ± 1.95 | 3.8 ± 0.24 | 3.29 ± 1 | 0.35 | 1.22 | 0.11 | MIC [13]: 100 µg/mL (≈ 427 µM); SI (CC50/IC50) (infected C2C12 cells; [19]): 0.28; reduction in the parasitic viability (Trichomonas vaginalis; after 24 h incubation): 98.8%; IC50 (Trichomonas vaginalis): 50 µM; CC50 at 8 h [11]: 12.2 ± 1.15 µM; CC50 at 12 h [11]: 2 ± 0.42 µM; CC50 at 24 h [11]: 0.28 ± 0.04 µM; CC50 at 48 h [11]: 0.03 ± 0.02 µM; SI (CC50/IC50) ([12]; 12 h): 0.02; SI (CC50/IC50) ([12]; 24 h): 0.007; SI (CC50/IC50) ([12]; 48 h): 0.002
